1 compound from ChEMBL document CHEMBL4480436, “Lead optimization of selective tubulin inhibitors as anti-trypanosomal agents” (Bioorg Med Chem, 2019) can be followed below.

Broadly, the IC50 is the concentration at which inhibition is half-maximal. The term logP denotes a log measure of how a compound divides between an organic and an aqueous phase. Read a high logP as a more lipophilic compound.

For data set [1], the system named is Trypanosoma brucei brucei. Put plainly: Antiparasitic activity against Trypanosoma brucei brucei Lister 427 assessed as reduction in parasite viability after 48 hrs by MTS assay. It is filed as functional, organism-based. Conditions: Lister 427, 48 h. In short, it runs like this: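 Bloodstream-form Lister 427 grown in HMI-9 with 10% FBS, 37 °C, 7.5% CO2. 5000 cells/well exposed to graded concentrations with 0.1% DMSO for 48 h at 37 °C. MTS/PMS reagent then added, 3 h at 37 °C, formazan read at 490 nm. Quadruplicate data normalized and fitted to dose–response curves for IC50 (Mean ± S.D.).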
Background: Tetrazolium dyes change colour on reduction, which living cells bring about.

A further data set deals with HEK293. As to the kind of experiment: Cytotoxicity against HEK293 cells after 48 hrs by MTT assay. In kind it is cell-based. To be noted: Homo sapiens, HEK293, 48 h. In outline: (§1)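 Cells kept in RPMI1640 with 10% heat-inactivated FBS, 2 mM L-glutamine, 1 mM pyruvate, pen-strep, 37 °C, 5% CO2. 3000 cells/well seeded 24 h, then exposed to graded concentrations (DMSO ≤0.1% final) for 48 h. Then 0.5 mg/mL MTT 3 h at 37 °C, DMSO solubilization, absorbance 570 nm. Quadruplicate data fitted to dose–response curves for IC50.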

The next data set has as its system RAW264.7. As to the kind of experiment: Cytotoxicity against mouse RAW264.7 cells after 48 hrs by MTT assay. It is filed as cell-based. Conditions: RAW264.7, 48 h. In short, it runs like this:
as §1

A short description of data set [2]: Selectivity index, ratio of IC50 for HEK293 cells to IC50 for Trypanosoma brucei brucei Lister 427. It is filed as toxicity. To be noted: human, read-out: Ratio IC50. In outline:
(§2)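 Ratio of mammalian MTT IC50 (48 h) to T. brucei MTS IC50 (48 h), both from quadruplicate dose–response fits.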

Data set [3] can be described thus: Selectivity index, ratio of IC50 for mouse RAW264.7 cells to IC50 for Trypanosoma brucei brucei Lister 427. It is filed as toxicity. Conditions: read-out: Ratio IC50. In short, it runs like this:
as §2

Data set [4] is described as follows: 1-Octanol/DDH2O partition coefficient, log P of the compound incubated for 48 hrs under stirring condition measured by UV-Vis spectrophotometric method. It is filed as physicochemical. To be noted: octanol/water, 48 h. In short, it runs like this:
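Slow-stir shake method (OECD-based, modified): compound dissolved in water-saturated 1-octanol, centrifuged 5000 rpm 5 min, supernatant mixed with equal volume octanol-saturated water, stirred at room temperature 48 h. Phases separated by centrifugation; octanol-phase UV absorbance read before and after. Log P = log[Ax/(A0−Ax)]. Repeated three times, Mean ± SD.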

The test system of data set [5] is Trypanosoma brucei brucei. Put plainly: Inhibition of tubulin polymerization in Trypanosoma brucei brucei Lister 427 assessed as increase in non-polymerized tubulin after 12 hrs by Western blot analysis. In short, it runs like this: (§3)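 Trypanosomes treated with different doses (0.5% DMSO) for 12 h, washed in TDB pH 7.4 and lysed in Pipes pH 6.8/EGTA/MgCl2/0.15% Triton X-100/glycerol buffer, 4 °C, 5 min. Lysate spun 15,000 g 30 min at 4 °C: supernatant taken as non-polymerized tubulin, RIPA-resuspended pellet as polymerized. Equal cell equivalents (1.83 × 10^7) run on 10% SDS-PAGE for western blot.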
(In general: A western blot detects proteins with antibodies after separation by electrophoresis.)

The subject of data set [6] is Trypanosoma brucei brucei. As to the kind of experiment: Inhibition of tubulin polymerization in Trypanosoma brucei brucei Lister 427 assessed as decrease in polymerized tubulin after 12 hrs by Western blot analysis. In short, it runs like this: as §3

Take `Cc1cc(NC(=O)c2cc(C(F)(F)F)cc(C(F)(F)F)c2)ccc1NS(C)(=O)=O`: the IC50 in data set [1] was 2.93 µM; with HEK293, 163 µM; in the data set with RAW264.7, > 250 µM. The selectivity ratio in data set [2] is 56; in data set [3] it was > 85. The compound also displayed a logP in data set [4] of 1.957. In addition, the inhibition entry in data set [5] and in data set [6] was “Dose-dependent effect” in each case.
